We go through 14 molecules from ChEMBL document CHEMBL2150868, “Bi-, tri-, and polycyclic acylphloroglucinols from Hypericum empetrifolium” (J Nat Prod, 2012).

Molecules are shown by their SMILES.

One test can be described thus: Antiangiogenic activity in bovine endothelial cells assessed as inhibition of cell proliferation. The format is functional, cell-based. The note with it: Bos taurus.
As for `CC(C)=CCC[C@]1(C)[C@@H](CC=C(C)C)C[C@]2(CC=C(C)C)C(=O)C(CC=C(C)C)=C(O)[C@@]1(C(=O)C(C)C)C2=O`, the IC50 (usually the point on the concentration scale where inhibition reaches its midpoint) stood at 2100 nM.

Another test is described as follows: Antiangiogenic activity in SV-40T transfected human HMEC1 cells assessed as inhibition of cell proliferation after 72 hrs by crystal violet staining. The format is functional, cell-based. To be noted: HMEC-1, 72 h. In outline:
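SV-40T-transfected human microvascular endothelial HMEC-1 cells kept at 37 °C, 5% CO2, humidified. Seeded 1.5 × 10^3 cells/well in endothelial growth medium with 10% FCS, allowed 24 h adhesion (crystal-violet baseline plate). Exposed to 0.1−30 or 0.2−60 μM compound (DMSO; 0.1% DMSO control) for 72 h. Crystal violet stain, A540. IC50 ± SD from three independent experiments, hexaplicates.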
Consider `CCC(C)C(=O)c1c(O)cc(O)c2c1O[C@](C)(CCC=C(C)C)[C@@H](O)C2` (relative stereo) [EMPETRIKARINOL B], for which the IC50 stood at 18.4 µM.
Still for that read-out and setting: the figure for `COc1cc(O)c(CC=C(C)C)c(O)c1C(=O)/C=C/c1ccc(O)cc1` [XANTHOHUMOL] is 11.4 µM; for `CCC(C)C(=O)c1c(O)cc(O)c2c1OC(C)(CCC=C(C)C)CC2` (centres undefined) it is 13.3 µM.
For the molecule `CCC(C)C(=O)c1c(O)cc2c(c1O)CCC(C)(CCC=C(C)C)O2` (centres undefined), the half-maximal inhibitory concentration (IC50) was determined as 21.1 µM.
Consider `CCC(C)C(=O)c1c(O)cc(O)c2c1OC(C)(CCC=C(C)C)C=C2` (centres undefined) [EMPETRIKARINEN B], for which the IC50 stood at 15 µM.
Still for that read-out and setting: the figure for `CC(C)C(=O)c1c(O)cc(O)c2c1O[C@]1(C)CCCC(C)(C)[C@H]1C2` (relative stereo) [EMPETRIFERDINAN A] is 24.4 µM.
Turning to `CC(C)=CCCC1(C)C=Cc2c(O)cc(O)c(C(=O)C(C)C)c2O1` (centres undefined) [EMPETRIKARINEN A], the IC50 amounted to 24.4 µM.
For the molecule `CCC(C)C(=O)c1c(O)cc2c3c1OC(C)(C)C1CCC(C)(CC31)O2` (centres undefined) [EMPETRIFRANZINAN C], the IC50 was 9.2 µM.
The same measure, in the same setting: the figure for `CCC(C)C(=O)c1c(O)cc(O)c2c1O[C@]1(C)CCCC(C)(C)[C@H]1C2` (relative stereo) [EMPETRIFERDINAN B] is 16.6 µM; for `CC(C)=CCC[C@@]1(C)Oc2c(c(O)cc(O)c2C(=O)C(C)C)C[C@@H]1O` (relative stereo) [EMPETRIKARINOL A] it is 23.4 µM; for `CC(C)=CCCC1(C)CCc2c(cc(O)c(C(=O)C(C)C)c2O)O1` (centres undefined) it is 29.6 µM.
On the same count and under the same terms, the figure for `CCC(C)C(=O)c1c(O)cc(O)c2c1O[C@]1(C)CC[C@@H](O)C(C)(C)[C@H]1C2` (relative stereo) [EMPETRIFERDINOL] is 29.2 µM; for `CC(C)=CCCC1(C)CCc2c(O)cc(O)c(C(=O)C(C)C)c2O1` (centres undefined) it is 16.5 µM.
